Reference: ChEMBL document CHEMBL5712919, “ARID1A Mutations Promote P300-Dependent Endometrial Invasion through Super-Enhancer Hyperacetylation” (Cell Rep, 2020)
pIC50: −log10 of the molar value. Active and inactive are the calls of the source. No cut-off for these calls is given here.

What was measured:
12Z [1] = assay: Growth inhibition of human 12Z cells transfected with shARID1A assessed as reduction in cell viability at 0.01 to 100 uM after 72 hrs by crystal violet staining fluorescence assay; format: functional, cell-based; settings: dose 0.01-100 µM
[2] = Cytotoxicity against human 12Z cells transfected with shARID1A assessed as reduction in cell viability after 6 days by crystal violet staining based assay; format: functional; settings: 144 h
Outline: (§1)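 12Z cells seeded at 100 cells/well and, after 24 h, treated with A-485 from 10 nM to 100 μM. After 6 days, colonies stained with crystal violet and counted.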

[3] = target: Histone acetyltransferase p300 (Homo sapiens) (UniProt Q09472); assay: Inhibition of P300 in human 12Z cells assessed as reduction in H3K27ac expression at 0.01 to 100 uM for 24 hrs by western blot analysis; format: cell-based; settings: dose 0.01-100 µM
Outline: (§2)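 Histones were acid-extracted from A-485-treated 12Z cells with 0.2 N HCl in the presence of sodium butyrate. Extracts were run on a 15% SDS-PAGE gel and blotted with H3K27ac (1:1,000) and total H3 (1:2,000) antibodies, with IRDye 800CW secondary and fluorescence imaging.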

[4] = target: Histone acetyltransferase p300 (Homo sapiens) (UniProt Q09472); assay: Inhibition of P300 in human 12Z cells transfected with shARID1A assessed as decrease in SERPINE1 RNA expression at 100 nM for 24 hrs by Western blot analysis; format: cell-based
[5] = target: Histone acetyltransferase p300 (Homo sapiens) (UniProt Q09472); assay: Inhibition of P300 in human 12Z cells transfected with shARID1A assessed as affected in H3K27ac expression at 1 uM for 24 hrs by CUT and run analysis; format: cell-based
12Z [6] = assay: Inhibition of cell migration in human 12Z cells transfected with shARID1A at 31 to 316 nM after 24 hrs by Matrigel based analysis; format: functional; settings: dose 31-316 nM, in the assay text read “culture-insert gap assay” for “Matrigel based analysis”
Outline: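 12Z cells (4,000/well) in 4-well culture inserts were transduced with control or shARID1A lentivirus (MOI 100). Serum-free medium with drug or vehicle was added after 24 hr, and inserts were removed at 16 hr. Front distances at 16 points were imaged at 0 and 24 hr, and migration was taken as the 0 h minus 24 h mean distance.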

[7] = target: Histone acetyltransferase p300 (Homo sapiens) (UniProt Q09472); assay: Inhibition of P300 in human 12Z cells transfected with shARID1A assessed as decrease in SERPINE1 RNA expression at 100 nM by RNA-seq analysis; format: cell-based
12Z [8] = assay: Induction of anchorage-dependent cell death in human 12Z cells assessed as increase in caspase3/7 level at 100 nM after 24 hrs by caspase-Glo 3/7 assay; format: functional, cell-based
Outline: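 The Caspase-Glo 3/7 assay was run in suspension. siRNA-transfected 12Z cells (48 hr), drug-treated for 24 hr, were seeded at 10,000 cells/well on cell-repellent plates in serum-free DMEM/F12 with A-485 or vehicle. After 24 hr, Caspase-Glo reagent was added 1:1 and incubated 1 hr at 37°C before reading luminescence.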

[9] = Cytotoxicity against human 12Z cells assessed as reduction in cell viability after 72 hrs at 0.01 to 100 uM by calcein-AM stainig based fluorescence assay; format: toxicity; settings: dose 0.01-100 µM
Outline: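 12Z cells seeded at 4,000 cells/well, transfected 24 h later, then drug-treated 24 h after transfection for 48–72 hr. Viable cells were read after 1 h with 2 μg/mL calcein-AM as fluorescence.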

12Z [10] = assay: Inhibition of cell invasion in human 12Z cells transfected with shARID1A at 10 to 100 nM after 24 hrs by transwell invasion assay; format: functional, cell-based; settings: dose 10-100 nM
Outline: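 12Z cells were siRNA-transfected and drug added 24 h later. At 48 h, 30,000 cells in 0.3 mg/mL Matrigel were seeded on Matrigel-coated 8 μm transwells, with serum-free medium on top and 5% FBS medium below, drug in both chambers. After 16 hr, cells were stained with calcein-AM, unmigrated cells were removed, and five fields/well were imaged and counted.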

12Z [11] = assay: Induction of cell death in human 12Z cells transfected with shARID1A assessed as increase in ratio of dead to live cells at 100 nM after 16 hrs by Matrigel based analysis; format: functional
Outline: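 12Z cells were siRNA-transfected and drug-treated 24 h post-transfection. At 48 h, 10,000 cells in 0.3 mg/mL Matrigel were seeded on Matrigel-coated wells in serum-free medium with 100 nM A-485 or vehicle.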

[12] = Cytotoxicity against human 12Z cells assessed as reduction in cell viability after 6 days by crystal violet staining based assay; format: toxicity; outline: as §1
[13] = Cytotoxicity against human 12Z cells transfected with control shRNA assessed as reduction in cell viability after 6 days by crystal violet staining based assay; format: toxicity; outline: as §1
[14] = Cytotoxicity against human 12Z cells transfected with control shRNA assessed as reduction in cell viability at 0.01 to 100 uM after 72 hrs by crystal violet staining fluorescence assay; format: toxicity, cell-based; settings: dose 0.01-100 µM
[15] = target: Histone acetyltransferase p300 (Homo sapiens) (UniProt Q09472); assay: Inhibition of P300 in human 12Z cells assessed as reduction in H3K27ac expression at 316 nM for 24 hrs by western blot analysis; format: cell-based; outline: as §2

Histone acetyltransferase p300 (Homo sapiens), sequence (Q09472 whole entry): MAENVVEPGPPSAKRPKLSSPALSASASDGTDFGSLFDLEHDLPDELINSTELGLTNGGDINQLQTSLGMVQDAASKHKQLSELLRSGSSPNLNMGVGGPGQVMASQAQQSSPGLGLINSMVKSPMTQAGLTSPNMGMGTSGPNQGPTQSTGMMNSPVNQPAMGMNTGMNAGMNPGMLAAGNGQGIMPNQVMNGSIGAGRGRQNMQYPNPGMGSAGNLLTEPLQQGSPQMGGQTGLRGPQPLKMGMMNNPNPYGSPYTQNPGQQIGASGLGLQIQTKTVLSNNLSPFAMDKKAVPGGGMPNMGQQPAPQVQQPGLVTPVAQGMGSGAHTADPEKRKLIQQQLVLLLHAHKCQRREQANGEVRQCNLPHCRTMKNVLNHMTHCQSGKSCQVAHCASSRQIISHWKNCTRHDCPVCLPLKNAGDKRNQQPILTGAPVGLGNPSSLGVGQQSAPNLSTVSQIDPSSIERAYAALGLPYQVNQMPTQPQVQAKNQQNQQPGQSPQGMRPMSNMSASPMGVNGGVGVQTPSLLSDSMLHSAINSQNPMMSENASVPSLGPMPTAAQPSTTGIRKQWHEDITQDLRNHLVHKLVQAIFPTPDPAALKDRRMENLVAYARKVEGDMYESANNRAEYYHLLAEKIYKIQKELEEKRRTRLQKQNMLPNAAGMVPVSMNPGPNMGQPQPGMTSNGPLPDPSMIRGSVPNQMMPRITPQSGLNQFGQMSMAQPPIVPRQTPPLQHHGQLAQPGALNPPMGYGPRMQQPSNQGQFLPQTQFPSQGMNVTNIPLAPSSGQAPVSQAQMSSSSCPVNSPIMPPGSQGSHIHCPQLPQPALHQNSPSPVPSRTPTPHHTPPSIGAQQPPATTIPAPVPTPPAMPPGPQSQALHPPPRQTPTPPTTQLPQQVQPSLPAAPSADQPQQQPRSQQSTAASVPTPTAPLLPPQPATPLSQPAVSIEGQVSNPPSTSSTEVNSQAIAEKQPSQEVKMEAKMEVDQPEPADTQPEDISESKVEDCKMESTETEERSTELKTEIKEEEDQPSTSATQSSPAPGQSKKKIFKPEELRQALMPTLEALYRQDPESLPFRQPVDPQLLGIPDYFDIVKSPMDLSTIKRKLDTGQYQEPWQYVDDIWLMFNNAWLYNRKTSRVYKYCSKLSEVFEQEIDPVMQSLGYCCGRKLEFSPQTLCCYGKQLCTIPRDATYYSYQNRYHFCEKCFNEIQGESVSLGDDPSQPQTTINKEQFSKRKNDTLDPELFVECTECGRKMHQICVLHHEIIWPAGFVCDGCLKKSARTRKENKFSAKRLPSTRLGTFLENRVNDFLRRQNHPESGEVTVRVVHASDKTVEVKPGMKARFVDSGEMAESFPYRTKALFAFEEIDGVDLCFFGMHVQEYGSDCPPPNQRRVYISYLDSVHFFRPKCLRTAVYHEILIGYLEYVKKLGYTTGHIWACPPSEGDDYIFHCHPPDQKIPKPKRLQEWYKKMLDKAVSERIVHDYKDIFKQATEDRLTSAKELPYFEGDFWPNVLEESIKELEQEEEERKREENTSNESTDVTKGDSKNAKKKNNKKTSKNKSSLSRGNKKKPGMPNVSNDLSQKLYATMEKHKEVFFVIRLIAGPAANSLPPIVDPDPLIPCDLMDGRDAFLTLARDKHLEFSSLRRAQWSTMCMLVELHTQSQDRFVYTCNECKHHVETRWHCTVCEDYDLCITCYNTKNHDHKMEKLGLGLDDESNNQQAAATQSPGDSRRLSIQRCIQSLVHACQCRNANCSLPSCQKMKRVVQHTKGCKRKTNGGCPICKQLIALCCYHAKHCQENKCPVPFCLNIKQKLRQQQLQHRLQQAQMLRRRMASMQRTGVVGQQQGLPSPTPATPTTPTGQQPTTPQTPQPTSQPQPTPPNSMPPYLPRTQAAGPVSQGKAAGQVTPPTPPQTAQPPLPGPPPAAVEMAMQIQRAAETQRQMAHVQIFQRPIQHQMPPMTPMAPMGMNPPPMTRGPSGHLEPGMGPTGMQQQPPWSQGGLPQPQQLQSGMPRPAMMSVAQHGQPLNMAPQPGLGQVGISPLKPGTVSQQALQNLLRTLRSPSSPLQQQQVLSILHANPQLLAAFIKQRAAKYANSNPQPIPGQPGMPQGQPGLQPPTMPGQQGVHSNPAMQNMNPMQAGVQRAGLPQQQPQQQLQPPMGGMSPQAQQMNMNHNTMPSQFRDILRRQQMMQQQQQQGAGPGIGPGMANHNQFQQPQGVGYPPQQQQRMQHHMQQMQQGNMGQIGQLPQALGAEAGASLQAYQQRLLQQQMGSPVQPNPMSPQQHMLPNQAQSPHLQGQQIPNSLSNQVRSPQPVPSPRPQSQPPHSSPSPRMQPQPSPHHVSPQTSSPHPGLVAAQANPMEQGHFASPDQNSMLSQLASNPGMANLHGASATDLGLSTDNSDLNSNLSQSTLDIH

inhibition [3]: Active
inhibition [4]: Active
inhibition [5]: Active
inhibition [7]: Active
inhibition [15]: Active
SMILES: CNC(=O)Nc1ccc2c(c1)CC[C@@]21OC(=O)N(CC(=O)N(Cc2ccc(F)cc2)[C@@H](C)C(F)(F)F)C1=O [A-485]
growth inhibition (GI) (12Z [1]): Active
pIC50 [2]: 5.27
inhibition (12Z [6]): Active
Activity (12Z [8]): Active
Activity [9]: Toxic
inhibition (12Z [10]): Active
Activity (12Z [11]): Active
IC50 at 6 days [12]: 3.32 µM
IC50 at 6 days [13]: 3.61 µM
Activity [14]: Toxic
